Data set [1] is described as follows: (§1) Inhibition of HIV1 Nucleocapsid protein (11 to 55 residues) assessed as reduction in NC-induced cTAR DNA destabilization by measuring intrinsic fluorescence using Alexa488-5'-cTAR-3'-Dabcyl oligonucleotide as substrate at 20 degree C incubated for 15 mins by fluorescence assay. Further details: species or system Human immunodeficiency virus 1. In outline: (§2)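 Fluorescence NC-inhibition assay following destabilisation of cTAR DNA, the complement of the HIV-1 transactivation response element, dual-labelled with Alexa488 dye and Dabcyl quencher. NC protein at 1 μM, so the lowest measurable IC50 is 0.5 μM.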

For data set [2], the system named is Human immunodeficiency virus 1. Described as §1. Summed up:
as §2

Data set [3] in a line: Cytotoxicity against human HeLa cells assessed as reduction in cell viability. It counts as cell-based.
The nature of data set [4]: Cytotoxicity against phytohemagglutinin and interleukin-2-stimulated human PBMC cells assessed as reduction in cell viability measured after 7 days by MTS assay. The data set is classed as cell-based.
Data set [5] deals with Human immunodeficiency virus 1. The experiment in a line: Antiviral activity against wild-type HIV1 NL4-3 infected in human TZM-bl cells infected with supernatants from virus-infected human MT2 cells treated with compound for 48 to 72 hrs assessed as reduction in viral replication after 2 days by bright Glo-luciferase reporter gene assay based BiCycle assay. It counts as functional, organism-based. The following applies: Human immunodeficiency virus 1, NL4-3, TZM. Summed up: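 Two-round cell assay over the full replication cycle: MT-2 T cells are infected with wild-type reference strain NL4-3 in the first round, and reporter TZM-bl cells are infected in the second round. Values are given as mean ± deviation.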

Data set [6] in a line: Selectivity index, ratio of CC50 for human PBMC cells stimulated with phytohemagglutinin and interleukin-2 assessed as reduction in cell viability measured after 7 days by MTS assay to EC50 for wild-type HIV1 NL4-3 infected in human TZM-bl cells infected with supernatants from virus-infected human MT2 cells treated with compound for 48 to 72 hrs assessed as reduction in viral replication after 2 days by bright Glo-luciferase reporter gene assay based BiCycle assay. The following applies: read-out: Ratio CC50/EC50. It counts as toxicity. In outline: (§3)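 Selectivity index is CC50 from the respective cytotoxicity assay (HeLa or PBMC) divided by EC50 from the two-round MT-2/TZM-bl NL4-3 assay.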
Background: Formazan colour is commonly taken as a measure of viable cells.

A short description of data set [7]: Selectivity index, ratio of CC50 for human HeLa cells assessed as reduction in cell viability to EC50 for wild-type HIV1 NL4-3 infected in human TZM-bl cells infected with supernatants from virus-infected human MT2 cells treated with compound for 48 to 72 hrs assessed as reduction in viral replication after 2 days by bright Glo-luciferase reporter gene assay based BiCycle assay. The data set is classed as toxicity. The following applies: read-out: Ratio CC50/EC50. In outline:
as §3
Background: Reporter assays use an easily measured gene product as a stand-in for the process of interest.

A further data set has as its target T1, Cytochrome P450 1A2 (Homo sapiens, UniProt P05177).
T1 sequence (P05177 whole entry): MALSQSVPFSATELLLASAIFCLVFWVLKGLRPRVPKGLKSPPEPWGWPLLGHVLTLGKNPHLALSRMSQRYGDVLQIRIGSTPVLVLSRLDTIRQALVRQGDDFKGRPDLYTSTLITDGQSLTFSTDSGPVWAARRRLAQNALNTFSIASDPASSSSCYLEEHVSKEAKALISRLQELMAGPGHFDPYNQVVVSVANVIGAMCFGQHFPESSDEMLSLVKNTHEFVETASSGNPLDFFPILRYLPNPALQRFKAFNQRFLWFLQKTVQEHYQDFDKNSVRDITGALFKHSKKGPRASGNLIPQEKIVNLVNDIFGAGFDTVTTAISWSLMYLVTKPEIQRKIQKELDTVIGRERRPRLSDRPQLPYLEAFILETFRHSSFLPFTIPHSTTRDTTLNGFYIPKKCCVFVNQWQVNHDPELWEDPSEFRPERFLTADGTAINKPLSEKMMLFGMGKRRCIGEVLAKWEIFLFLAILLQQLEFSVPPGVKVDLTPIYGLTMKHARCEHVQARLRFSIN
The experiment in a line: Inhibition of human microsomal CYP1A2 expressed in baculovirus infected insect cells using luciferin-1A2 as substrate preincubated with enzyme-substrate mixture for 30 mins followed by further incubation with NADPH for 30 mins by CYP450 luciferase Glo assay. It counts as ADME.

Data set [8] in a line: Half life in human hepatocytes at 3 uM by LC-MS/MS analysis. It counts as ADME, cell-based, Hepatocyte.
In another data set the target is Cytochrome P450 2D6 (Homo sapiens, UniProt P10635). The data set can be described thus: Inhibition of human microsomal CYP2D6 expressed in baculovirus infected insect cells using luciferin-ME as substrate preincubated with enzyme/substrate mixture for 30 mins followed by further incubation with NADPH for 30 mins by CYP450 luciferase Glo assay. It counts as ADME.

In a further data set the target is Cytochrome P450 3A4 (Homo sapiens, UniProt P08684). The data set can be described thus: Inhibition of human microsomal CYP3A4 expressed in baculovirus infected insect cells using luciferin-IPA as substrate preincubated with enzyme/substrate mixture for 30 mins followed by further incubation with NADPH for 30 mins by CYP450 luciferase Glo assay. It counts as ADME.

Data set [9] in a line: Half life in mouse hepatocytes at 3 uM by LC-MS/MS analysis. The data set is classed as ADME, cell-based, Hepatocyte.
Data set [10] deals with Voltage-gated inwardly rectifying potassium channel KCNH2 (Homo sapiens, UniProt Q12809). The data set can be described thus: Displacement of Tracer Red from human ERG measured after 4 hrs by fluorescence polarization assay. (In general: Fluorescence polarisation rises when a labelled molecule tumbles more slowly, as on binding a larger partner.)
A short description of data set [11]: Half life in mouse plasma at 3 uM by LC-MS/MS analysis. It counts as ADME, cell-free.
Data set [12] in a line: Half life in human plasma at 3 uM by LC-MS/MS analysis. The data set is classed as ADME, cell-free.
The target in data set [13] is Human immunodeficiency virus type 1 integrase (Human immunodeficiency virus 1) (UniProt Q7ZJM1). The data set can be described thus: Inhibition of wild type recombinant HIV1 His6-tagged integrase expressed in Escherichia coli BL21 using 18 nucleotide 3'-biotin labeled DNA acceptor as substrate upto 10 uM preincubated for 1 hr followed by substrate addition and further incubated for 90 mins in presence of recombinant LEDGF/p75 by HTRF assay.

Calls of active or inactive are those of the source. The rule behind the calls is not given here.

Human immunodeficiency virus type 1 integrase (Human immunodeficiency virus 1), sequence (Q7ZJM1 as listed by the source): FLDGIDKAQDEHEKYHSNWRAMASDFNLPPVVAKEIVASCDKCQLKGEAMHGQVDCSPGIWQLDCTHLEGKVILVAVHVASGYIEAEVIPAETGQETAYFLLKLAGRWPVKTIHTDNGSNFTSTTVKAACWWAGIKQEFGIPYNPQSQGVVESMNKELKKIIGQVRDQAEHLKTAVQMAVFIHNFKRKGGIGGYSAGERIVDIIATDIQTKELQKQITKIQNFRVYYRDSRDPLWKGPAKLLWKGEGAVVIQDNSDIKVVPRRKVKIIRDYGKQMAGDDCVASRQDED
Voltage-gated inwardly rectifying potassium channel KCNH2, sequence (Q12809 whole entry): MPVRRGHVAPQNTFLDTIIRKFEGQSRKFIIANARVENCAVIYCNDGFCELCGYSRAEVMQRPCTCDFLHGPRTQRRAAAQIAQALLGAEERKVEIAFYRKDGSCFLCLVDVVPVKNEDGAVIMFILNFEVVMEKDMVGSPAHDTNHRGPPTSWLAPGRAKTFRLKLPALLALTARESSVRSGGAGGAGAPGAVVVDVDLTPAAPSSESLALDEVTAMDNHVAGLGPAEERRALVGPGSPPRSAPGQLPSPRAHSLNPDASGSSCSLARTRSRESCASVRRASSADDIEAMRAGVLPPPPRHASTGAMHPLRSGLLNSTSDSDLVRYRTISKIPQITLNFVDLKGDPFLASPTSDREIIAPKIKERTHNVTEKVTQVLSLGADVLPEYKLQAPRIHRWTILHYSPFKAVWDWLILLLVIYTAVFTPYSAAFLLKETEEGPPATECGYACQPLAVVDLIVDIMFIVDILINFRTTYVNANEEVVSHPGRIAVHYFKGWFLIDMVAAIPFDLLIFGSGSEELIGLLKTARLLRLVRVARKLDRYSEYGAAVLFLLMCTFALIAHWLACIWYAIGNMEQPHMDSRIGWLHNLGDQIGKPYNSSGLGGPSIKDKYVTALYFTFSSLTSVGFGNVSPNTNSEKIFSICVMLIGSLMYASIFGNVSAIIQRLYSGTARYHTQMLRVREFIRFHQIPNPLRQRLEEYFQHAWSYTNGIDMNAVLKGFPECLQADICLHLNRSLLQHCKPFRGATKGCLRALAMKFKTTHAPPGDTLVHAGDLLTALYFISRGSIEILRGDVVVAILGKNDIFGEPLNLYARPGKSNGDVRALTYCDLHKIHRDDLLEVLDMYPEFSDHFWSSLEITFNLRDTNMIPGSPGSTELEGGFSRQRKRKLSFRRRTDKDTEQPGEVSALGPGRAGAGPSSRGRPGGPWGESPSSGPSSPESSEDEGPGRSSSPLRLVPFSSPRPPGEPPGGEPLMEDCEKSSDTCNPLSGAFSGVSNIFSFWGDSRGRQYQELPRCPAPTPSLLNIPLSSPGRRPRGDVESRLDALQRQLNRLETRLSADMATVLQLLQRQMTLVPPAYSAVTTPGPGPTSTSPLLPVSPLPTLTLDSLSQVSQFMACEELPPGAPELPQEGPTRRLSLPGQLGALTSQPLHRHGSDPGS
Cytochrome P450 3A4, sequence (P08684 whole entry): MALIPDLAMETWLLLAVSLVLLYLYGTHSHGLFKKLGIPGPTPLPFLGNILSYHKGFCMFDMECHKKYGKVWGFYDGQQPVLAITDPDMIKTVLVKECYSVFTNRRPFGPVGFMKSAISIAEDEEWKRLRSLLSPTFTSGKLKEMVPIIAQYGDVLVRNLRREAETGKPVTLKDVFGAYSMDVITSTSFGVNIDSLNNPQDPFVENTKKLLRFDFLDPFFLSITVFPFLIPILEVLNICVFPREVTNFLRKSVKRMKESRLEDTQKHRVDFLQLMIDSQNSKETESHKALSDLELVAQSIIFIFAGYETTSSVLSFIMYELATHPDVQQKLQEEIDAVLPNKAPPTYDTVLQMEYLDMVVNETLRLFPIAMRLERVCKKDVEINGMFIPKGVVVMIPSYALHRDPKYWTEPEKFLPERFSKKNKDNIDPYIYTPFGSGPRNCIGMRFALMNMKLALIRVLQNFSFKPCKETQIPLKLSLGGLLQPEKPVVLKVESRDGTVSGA
Cytochrome P450 2D6, sequence (P10635 whole entry): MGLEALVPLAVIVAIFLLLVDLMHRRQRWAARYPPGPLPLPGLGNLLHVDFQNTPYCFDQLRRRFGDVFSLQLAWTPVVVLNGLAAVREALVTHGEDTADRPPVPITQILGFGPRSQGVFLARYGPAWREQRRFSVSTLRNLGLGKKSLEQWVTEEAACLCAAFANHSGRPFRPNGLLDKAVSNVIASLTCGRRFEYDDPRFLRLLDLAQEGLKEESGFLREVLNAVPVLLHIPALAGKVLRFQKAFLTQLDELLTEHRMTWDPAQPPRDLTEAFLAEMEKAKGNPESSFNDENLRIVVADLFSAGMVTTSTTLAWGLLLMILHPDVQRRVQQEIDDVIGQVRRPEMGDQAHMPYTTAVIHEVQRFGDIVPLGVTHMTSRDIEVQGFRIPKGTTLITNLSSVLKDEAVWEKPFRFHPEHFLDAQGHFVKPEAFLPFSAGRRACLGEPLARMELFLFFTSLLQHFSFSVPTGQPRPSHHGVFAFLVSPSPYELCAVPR

As usually defined, the IC50 is the concentration at which inhibition is half-maximal. Regarding `O=C(NCC1CCCCC1)c1nc(CCc2ccccc2)nc(O)c1O`, in data set [1], the IC50 result is reported as “Not Active”.

`C[C@@H](NC(=O)c1nc(-c2cccc(C(F)(F)F)n2)nc(O)c1O)C1CCCCC1`: the IC35 in data set [2] came to 20 µM.

Regarding `CC(c1ccccc1)c1nc(O)c(O)c(C(=O)NCC2CCCCC2)n1` (centres undefined), the IC50 result in data set [1] is “Not Active”.

As for `Cc1ccnc(-c2nc(O)c(O)c(C(=O)N[C@@H](C)C3CCCCC3)n2)c1`, the 50% inhibitory concentration (IC50) in data set [1] (read-out: IC50) turned out to be 41 µM.

Take `C[C@@H](NC(=O)c1nc(-c2ccc(C(F)(F)F)cn2)nc(O)c1O)C1CCCCC1`: the IC50 in data set [1] (read-out: IC50) stood at 23 µM.

The term CC50 denotes the concentration that lowers cell viability or growth by half. One may read the EC50 as the concentration at which the effect is half-maximal. As for `C[C@@H](NC(=O)c1nc(-c2ccccn2)nc(O)c1O)C1CCCCC1`, in data set [3], the half-maximal cytotoxic concentration (CC50) worked out at 3.2 µM. Besides, the CC50 at 168 h in [4] is 3 µM. Moreover, the EC50 in data set [5] is 0.7 µM. For the same compound, in data set [1] (read-out: IC50), the concentration for half-maximal inhibition (IC50) stood at 42 µM. Further, the selectivity ratio at 7 days in data set [6] turned out to be 4. Moreover, the selectivity ratio in data set [7] came to 5.

Consider `O=C(NCc1ccccc1)c1nc(-c2ccccn2)nc(O)c1O`, for which, in data set [1], the IC50 result is reported as “Not Active”.

Regarding `C[C@@H](NC(=O)c1nc(-c2ncccc2C(F)(F)F)nc(O)c1O)C1CCCCC1`, the IC35 in data set [2] came out at 20 µM.

Turning to `CCNC(=O)c1nc(-c2ccccn2)nc(O)c1O`, in data set [1], the 50% inhibitory concentration (IC50) result is given as “Not Active”.

With `CC(C)(C)c1nc(O)c(O)c(C(=O)NCC2CCCCC2)n1`, the IC50 entry in data set [1] is “Not Active”.

Take `C[C@H](NC(=O)c1nc(-c2ccccn2)nc(O)c1O)C1CCCCC1`: the cytotoxic concentration (CC50) in data set [3] stood at 0.6 µM. Also, the half-maximal cytotoxic concentration (CC50) at 168 h in data set [4] stood at 2.4 µM. Also, the EC50 in data set [5] worked out at 0.2 µM. Further, in [1] (read-out: IC50), the IC50 worked out at 47 µM. In addition, the selectivity ratio at 7 days in data set [6] was 12. Further, the selectivity ratio in [7] is 3.

As to `CC(Cc1ccc(O)c(O)c1)C(C)Cc1ccc(O)c(O)c1` (centres undefined) [NORDIHYDROGUAIARETIC ACID], the concentration for half-maximal inhibition (IC50) in data set [1] (read-out: IC50) came to 26 µM.

In the case of `O=C(NCC1CCCCC1)c1nc(-c2ccncc2)nc(O)c1O`, the IC50 result in [1] is reported as “Not Active”.

As a reminder, the half-life is how long it takes for the measured level to halve. A lower half-life goes with fast loss. Regarding `C[C@@H](NC(=O)c1nc(-c2cc(C(F)(F)F)ccn2)nc(O)c1O)C1CCCCC1`, the IC50 is > 30 µM on Cytochrome P450 1A2; > 30 µM at Cytochrome P450 2D6; > 30 µM at Cytochrome P450 3A4; 12 µM in data set [1] (read-out: IC50); > 30 µM in data set [10]. The 50% cytotoxic concentration (CC50) in data set [3] was found to be 6 µM. Also, the half-life at 3 µM is > 4 h in data set [8], 2.4 h in [9], > 1 h in data set [11] and > 1 h in data set [12]. Further, the CC50 at 168 h in data set [4] was found to be 1.1 µM. In data set [5], the EC50 came to 0.4 µM. Moreover, in data set [6], the selectivity ratio at 7 days was 3. For the same compound, in [7], the selectivity ratio amounted to 15.

For `Cc1cccnc1-c1nc(O)c(O)c(C(=O)N[C@H](C)C2CCCCC2)n1`, in data set [1] (read-out: IC50), the 50% inhibitory concentration (IC50) was 21 µM.

On to `Cc1cccc(-c2nc(O)c(O)c(C(=O)N[C@H](C)C3CCCCC3)n2)n1`, for which, in data set [1] (read-out: IC50), the IC50 amounted to 20 µM.

For `O=C(NCC1CCCCC1)c1nc(-c2cccnc2)nc(O)c1O`, the IC50 result in data set [1] is “Not Active”.

For the compound `O=C(NCC1CCCCC1)c1nc(-c2ccccn2)nc(O)c1O`, the CC50 in [3] worked out at 3.6 µM. Further, the CC50 at 168 h in data set [4] was 2.6 µM. Also, the EC50 in [5] was 1.2 µM. In data set [1] (read-out: IC50), the half-maximal inhibitory concentration (IC50) came to 167 µM. Besides, in data set [13], the inhibition result was “inactive”. For the same compound, the selectivity ratio at 7 days in [6] came out at 2. Besides, the selectivity ratio in [7] is 3.

In the case of `Cc1ccnc(-c2nc(O)c(O)c(C(=O)N[C@H](C)C3CCCCC3)n2)c1`, in data set [3], the CC50 amounted to 2.7 µM. In addition, the CC50 at 168 h in data set [4] amounted to 3.1 µM. In data set [5], the 50% effective concentration (EC50) came to 0.2 µM. Further, the IC50 in data set [1] (read-out: IC50) is 8 µM. Further, the selectivity ratio at 7 days in [6] worked out at 16. The selectivity ratio in data set [7] was 13.

With `CC(Cc1nc(-c2ccc(O)c(O)c2)cs1)n1cc(Cl)cn1` (centres undefined), the IC50 in data set [1] (read-out: IC50) worked out at 110 µM.

For `O=C(NCCC1CCCCC1)c1nc(-c2ccccn2)nc(O)c1O`, the CC50 in data set [3] was 4.2 µM. The CC50 at 168 h in [4] turned out to be 11 µM. Further, the EC50 in data set [5] turned out to be 2.3 µM. The IC50 in data set [1] (read-out: IC50) is 38 µM. For the same compound, the selectivity ratio at 7 days in [6] worked out at 5. Further, in [7], the selectivity ratio amounted to 2.

With `CN(CC1CCCCC1)C(=O)c1nc(-c2ccccn2)nc(O)c1O`, in data set [1], the half-maximal inhibitory concentration (IC50) result is listed as “Not Active”.

Consider `O=C(NCC1CCCCC1)c1nc(-c2ccccc2)nc(O)c1O`, for which, in data set [1], the IC50 entry is “Not Active”.

Consider `Cc1ccc(-c2nc(O)c(O)c(C(=O)N[C@H](C)C3CCCCC3)n2)nc1`, for which the IC40 in data set [2] was found to be 20 µM.

With `O=C(NC1CCCCC1)c1nc(-c2ccccn2)nc(O)c1O`, in data set [1] (read-out: IC50), the IC50 was 300 µM.

Source of the values: ChEMBL document CHEMBL4613292, “5,6-Dihydroxypyrimidine Scaffold to Target HIV-1 Nucleocapsid Protein” (ACS Med Chem Lett, 2020).
